# thrombin 1536 – human alpha-thrombin inhibitors, primary screen, counter-screen for coagulation protease inhibitor project, biochemical, 1536-well, fluorogenic AMC substrate; Prothrombin (Homo sapiens), P00734; Boc-VPR-AMC fluorogenic substrate cleavage; inhibition, % at 5 µM; 220,000 tested, 0.26% active;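 active = inhibition at or above 40%; inactive = inhibition below 40%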;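 note: 0% = enzyme with no compound and 100% = wells without enzyme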
#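 Material: Human alpha-thrombin protein | Buffer or medium: pH 7.5 Tris-saline with Tween 20 | Reagent: Boc-VPR-AMC substrate, 15 µM final | Schedule: Reaction at ambient temperature | Detection: AMC fluorescence at 355 nm excitation and 460 nm emission | Evaluation: Percent inhibition scaled between no-compound controls and no-enzyme blanks | Controls: no-compound enzyme wells and no-enzyme blanks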
# FXIa inh 1536 – human FXIa protease inhibitors, primary screen, biochemical, 1536-well | Coagulation factor XI (Homo sapiens), P03951 | AID 798, 2007 | 220,000 tested, 0.14% active | inhibition, % at 5 µM | purified FXIa, Boc-Glu-Ala-Arg-AMC fluorogenic substrate;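 active = inhibition of at least 40%; inactive = inhibition below 40%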;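 note: fluorescence of freed AMC excited at 355 nm; 0% = enzyme without compound and 100% = no enzyme blank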
# EP2 antag – human EP2 receptor antagonists, primary screen, TR-FRET cAMP, C6 glioma cells; Prostaglandin E2 receptor EP2 subtype (Homo sapiens), P43116; C6 glioma cells expressing human EP2; cells stimulated with saturating PGE2; inhibition, % at 25 µM; 260,000 tested, 0.52% active; AID 1422, 2008;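 active = percent inhibition above 40 after rounding to a whole number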;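 note: rat C6 glioma host cells with rolipram phosphodiesterase inhibitor present; the protocol text gives 20 µM as final concentration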
# KLK5 inh – human KLK5 protease inhibitors, primary screen, biochemical, 1536-well. 210,000 tested, 0.59% active. inhibition, % at 5 µM. recombinant hK5, fluorogenic AMC substrate cleavage. Kallikrein-5 (Homo sapiens), Q9Y337;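 active = inhibition of 40% or more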;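 note: 0% = enzyme controls without compound and 100% = no-enzyme blanks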
# FXIIa inh – human FXIIa protease inhibitors, primary screen, biochemical, 1536-well | Coagulation factor XII (Homo sapiens), P00748 | purified FXIIa, Boc-QGR-AMC fluorogenic substrate, 2 h | inhibition, % at 5 µM | 220,000 tested, 0.3% active; in the data active = inhibition above about 40%;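 note: 0% = enzyme with no compound and 100% = blank without enzyme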
# Target sequence (P00748 20-372 limits assumed): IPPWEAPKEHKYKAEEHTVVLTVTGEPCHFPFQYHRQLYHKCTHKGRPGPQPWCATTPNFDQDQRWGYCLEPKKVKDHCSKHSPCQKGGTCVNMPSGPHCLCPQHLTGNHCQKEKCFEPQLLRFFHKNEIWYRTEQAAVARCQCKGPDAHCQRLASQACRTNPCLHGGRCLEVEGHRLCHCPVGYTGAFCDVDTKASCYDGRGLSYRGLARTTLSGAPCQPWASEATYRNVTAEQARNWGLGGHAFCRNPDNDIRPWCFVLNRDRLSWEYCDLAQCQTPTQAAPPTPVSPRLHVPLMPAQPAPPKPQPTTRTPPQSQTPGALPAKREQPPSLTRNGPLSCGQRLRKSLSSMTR
# Target sequence (P00748 373-615 limits assumed): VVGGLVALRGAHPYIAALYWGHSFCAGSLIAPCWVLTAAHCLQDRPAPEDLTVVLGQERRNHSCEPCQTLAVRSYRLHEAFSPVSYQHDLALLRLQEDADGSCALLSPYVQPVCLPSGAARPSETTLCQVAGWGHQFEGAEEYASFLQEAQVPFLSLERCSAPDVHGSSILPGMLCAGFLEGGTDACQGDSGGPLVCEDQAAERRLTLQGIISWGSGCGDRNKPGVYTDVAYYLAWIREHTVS
# EP2 modulator – EP2 receptor modulators, cAMP readout, primary screen, cell-based, HTRF cAMP, PGE2 stimulation. Prostaglandin E2 receptor EP2 subtype (Homo sapiens), P43116. EP2-expressing cells, cAMP HTRF FRET, PGE2 co-stimulation. induction, % at 25 µM. 260,000 tested, 0.83% active. AID 940, 2007;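 active = compounds whose cAMP rise, as percent of the full-agonist control response, exceeds 60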;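 note: rat C6 glioma line stably carrying human EP2 under a CMV promoter; the protocol text gives 20 µM as final concentration; 100% = response of wells given 1 µM PGE2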
# * marks the source's active call; other numbers are inactive results; . = not tested or not shown; ! = a repeat was not active. Compounds with a hit are over-represented: about 2.1% of the library has one in this group of screens.
SMILES,thrombin 1536,FXIa inh 1536,EP2 antag,KLK5 inh,FXIIa inh,EP2 modulator
C=CCn1c(NCc2ccc3c(c2)OCO3)nc2ccccc21,9,20,11,-10,31,-13
COC(=O)c1ccc2nc(NC(=O)CN3C(=O)CCC3=O)sc2c1,15,13,8,50*,21,-15
CC(C)Cc1nc2oc3c(Cl)ncnc3c2c2c1CCCC2,-5,0,7,-2,8,46
CN(C)C(CNC(=O)CSc1nnc(-c2ccco2)o1)c1ccccc1 (stereo unspecified),26,7,5,74*,33,19
CC1=CC(C)(C)n2c(O)c(N=N)c3c(C)c(C)cc1c32,-6,-1,5,0,1,76*
Cc1cc(C)n2nc(SCC(=O)Nc3ccc(F)cc3)nc2n1,-4,17,3,-17,41*,11
CC(Oc1ccccc1)C(=O)Nc1sc2c(c1C#N)CCCC2 (stereo unspecified),.,.,5,.,.,46
CC(C)NC(=O)N1CCN(c2ccncc2S(=O)(=O)N2CCOCC2)CC1,1,-2,3,-17,6,9
CSc1ccccc1NC(=O)C1CCN(S(=O)(=O)c2ccccc2)CC1,.,.,12,.,.,-8
CCC(CC)c1nnc(NC(=O)COc2ccc(Cl)cc2)s1,.,.,13,.,.,-35
C[N+](C)(C)[C@@H](C1=CCCC1=O)c1ccccc1,.,.,52*,.,.,18
COc1cc(/C=N/NC(N)=S)cc(Br)c1OCc1ccccc1F,-4,8,7,-1,9,4
Cc1cc(/C(N)=N/OC(=O)c2ccc(Cl)cc2)no1,-2,-6,1,44*,8,-11
CC(C)C(=O)n1nc(-c2cccnc2)nc1NCc1ccc(F)cc1,100*,3,3,.,1,29
CCc1cccc(CC)c1NC(=O)c1cccc(N)c1,46*,-13,8,-20,4,-2
CCOC(=O)COc1ccccc1/C=C\[N+](=O)[O-],-2,-6,92*,-4,1,-64
CCOc1ccc(Nc2nc(NCC3CCCO3)c3ccccc3n2)cc1 (stereo unspecified),-2,-2,52*,-1,7,-72
Nc1c(C(=O)O)ccc2c1C(=O)c1ccccc1C2=O,-6,-3,2,-2,4,-40
CC(=O)c1cccc(NC(=O)N2CCCC2C(=O)NC(C)C)c1 (stereo unspecified),.,.,6,.,.,-3
O=S(=O)(O)c1ccc2cc(N=Nc3cc(S(=O)(=O)O)c4cccnc4c3O)ccc2c1,.,.,52*,.,.,16
COc1ccc(CNc2nc(NCc3ccc(OC)cc3)n(C(C)=O)n2)cc1,-1,-5,6,-3,6,8
COc1cc(/C=N/NC(=O)c2ccc(CN3C(=O)c4cccc5cccc3c45)cc2)cc(OC)c1O,13,50*,6,24,27,-26
CCc1ccc(C(=O)COC(=O)c2cccc(N3C(=O)c4c(C)nc5ccccc5c4C3=O)c2)cc1,9,0,3,51*,17,17
COc1ccc(S(=O)(=O)N(CCCN2CCCC2=O)Cc2cc3c(C)cc(C)cc3[nH]c2=O)cc1,6,-6,17,133*,-1,-10
CCCc1c(C)nc2ccccc2c1SCCC#N,2,2,7,-6,13,23
SMILES,thrombin 1536,FXIa inh 1536,EP2 antag,KLK5 inh,FXIIa inh,EP2 modulator
CCOC(=O)NC(=O)CSc1nc2ccc([N+](=O)[O-])cc2[nH]1,14,31,0,44*,27,-42
S=c1nc[nH]c2c1cnn2-c1ccccc1,5,6,9,-8,5,71*
Cc1c(NC2(C#N)CCCCC2)c(=O)n(-c2ccccc2)n1C,-8,-3,16,6,6,-20
Clc1ccc(Cn2ncc3c(N4CCCC4)ncnc32)cc1,9,1,11,44*,8,-39
CCOC(=O)c1cnc2c(C)c(C)ccc2c1NCCO,.,.,11,.,.,-23
Nn1c(C2CCCCC2)nc2ccccc2c1=O,23,58*,5,39,62*,13
COC(=O)[C@H]1CN(C(=O)c2cccs2)C[C@@H]1c1ccc(F)cc1,.,.,.,.,.,14
CCC(C)NC(=O)CSc1ncnc2sccc12 (stereo unspecified),26,31,5,18,40*,-3
COc1ccc(C(=O)Nc2cccc(S(C)(=O)=O)c2)cc1OC,11,28,1,43*,22,-15
N#Cc1cc2c(nc1SCc1ccccc1)CCC2,5,11,42*,-4,20,40
CCCC(c1nnnn1Cc1ccccc1)N(Cc1cc2cccc(C)c2[nH]c1=O)C1CCCCC1 (stereo unspecified),.,.,8,.,.,69*
CCOC(=O)/C(=N\Nc1cccc(C(F)(F)F)c1)N1CCOCC1,3,29,3,52*,24,19
CC(C)(C)C(=O)N1NC(=Nc2ccccc2)SC1(C)C,6,31,10,34,40*,-10
CCCCC[C@@H](O)[C@@H]1C(=O)O[C@@H](C)[C@@H](O)C=C/C=C\C=CC=C/C=C(/C)[C@H](O)C[C@H](O)C[C@H](O)C[C@H](O)C[C@H](O)C[C@H](O)C[C@@H]1O,.,.,50*,.,.,23
COc1ccc(OC)c(CC(=O)NCc2nc(-c3ccncc3)n[nH]2)c1,.,.,7,.,.,10
Cc1cc(C)nc(NC(=O)c2ccc([N+](=O)[O-])o2)n1,-10,6,5,-13,4,8
Cc1cccc(Nc2cc(=O)[nH]c(=O)[nH]2)c1C,1,31,7,-6,45*,38
NC1=NC(c2cn[nH]c2-c2cccc(F)c2)n2c(nc3ccccc32)N1 (stereo unspecified),1,-6,6,-22,-8,1
Cc1ccc(C)c(Cn2c(CO)nc3ccccc32)c1,17,7,10,41*,-6,30
CCN(Cc1ccccc1)c1ccc(/C=N/NC(=O)c2cccc(S(=O)(=O)N3CCOCC3)c2)cc1,20,12,9,56*,20,-15
CC(CCC(=O)O)[C@H]1CCC2C3CC[C@@H]4C[C@H](O)CC[C@]4(C)C3CC[C@@]21C (stereo partly specified),.,.,14,.,.,22
O=C(CSc1nnc(COc2ccc(Cl)cc2Cl)o1)Nc1cccc2ccccc12,.,.,11,.,.,-53
Cc1cc(C)c(NC(=O)CSc2nnc(-c3ccco3)n2C)c(C)c1,.,.,16,.,.,-20
